The record followed here is PMC3090455 (Analytical biochemistry, 2011).

One may read the IC50 as the midpoint of a concentration-inhibition curve. Usually Km stands for the concentration of substrate that gives half-maximal velocity. Usually Vmax stands for the top rate of the reaction or transport when substrate is in excess.

For data set [1], the target named is T1, human mEH (Homo sapiens, UniProt P07099).
T1 sequence (P07099 1-455): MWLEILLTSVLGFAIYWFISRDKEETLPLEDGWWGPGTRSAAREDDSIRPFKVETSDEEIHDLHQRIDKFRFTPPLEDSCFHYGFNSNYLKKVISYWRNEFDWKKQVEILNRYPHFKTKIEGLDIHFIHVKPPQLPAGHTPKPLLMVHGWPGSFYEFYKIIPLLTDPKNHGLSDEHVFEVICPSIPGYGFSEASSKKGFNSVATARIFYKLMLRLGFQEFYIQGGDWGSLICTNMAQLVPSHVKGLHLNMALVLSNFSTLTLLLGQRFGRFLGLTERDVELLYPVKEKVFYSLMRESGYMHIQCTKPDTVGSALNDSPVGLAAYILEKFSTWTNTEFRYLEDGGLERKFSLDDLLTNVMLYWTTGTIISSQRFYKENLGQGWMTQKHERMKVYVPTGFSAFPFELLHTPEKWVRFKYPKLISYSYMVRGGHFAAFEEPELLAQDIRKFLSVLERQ
The data set is described as follows: Inhibition potency assay with fluorescent substrate 11, human mEH. It counts as biochemical. In a few lines: (§1)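 Kinetic fluorescent format: baculovirus-expressed, partially purified enzyme in 100 mM Tris/HCl pH 8.5 with 0.1 mg/mL BSA (final human 1.6, rat 0.5 μg/mL), preincubated 5 min at 30°C with inhibitor (0–200 μM final, from DMSO). Substrate at 25 μM final (rat also tested at 2.5 μM). Naphthaldehyde followed 10 min at 30°C. IC50 regressed from ≥6 points in the linear region; three runs, each in triplicate.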

Data set [2] addresses T2, rat mEH (Rattus norvegicus, UniProt P07687).
T2 sequence (P07687 1-455): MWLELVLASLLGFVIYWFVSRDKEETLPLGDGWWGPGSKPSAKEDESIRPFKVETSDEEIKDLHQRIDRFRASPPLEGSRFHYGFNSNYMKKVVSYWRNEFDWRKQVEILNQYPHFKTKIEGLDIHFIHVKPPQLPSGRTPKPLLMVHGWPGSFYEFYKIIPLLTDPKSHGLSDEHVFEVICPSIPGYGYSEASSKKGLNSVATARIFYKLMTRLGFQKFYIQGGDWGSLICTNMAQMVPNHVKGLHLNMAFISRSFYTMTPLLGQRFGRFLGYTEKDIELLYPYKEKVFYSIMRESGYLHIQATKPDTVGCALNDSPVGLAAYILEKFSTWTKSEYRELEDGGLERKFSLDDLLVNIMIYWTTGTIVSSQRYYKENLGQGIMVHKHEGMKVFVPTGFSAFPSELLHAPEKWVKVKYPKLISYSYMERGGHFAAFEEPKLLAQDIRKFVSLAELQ
Description: Inhibition potency assay with [3H]-cSO radiochemical substrate, rat mEH. Format: biochemical. A digest of the protocol: (§2)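 Radiochemical format with [3H]-cis-stilbene oxide at 50 μM final. Partially purified recombinant enzyme: rat 1.0, human 3.2 μg/mL. Reaction in 100 mM Tris/HCl pH 9.0 with 0.1 mg/mL BSA, 5 min at 30°C, quenched with isooctane to extract remaining epoxide. Radioactive diol in the aqueous phase counted by liquid scintillation; run in triplicate.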

Data set [3] concerns the target T2, rat mEH. Description: Inhibition potency assay with fluorescent substrate 11, rat mEH. Format: biochemical. In a few lines:
as §1

Data set [4] addresses T1, human mEH. The data set is described as follows: Inhibition potency assay with [3H]-cSO radiochemical substrate, human mEH. It counts as biochemical. In a few lines: as §2
For data set [5], the system named is mEH. The data set is described as follows: Retest of screening hits with cSO as substrate. It counts as biochemical. To be noted: suggests false positive in fluorescent assay.
Data set [6] deals with T2, rat mEH. The data set is described as follows: High throughput screening end-point assay with 11, rat mEH. Format: biochemical. To be noted: [I] 10 μM, [11] 25 μM, 30 min end-point, room temperature. In a few lines:
(§3)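 End-point screen of a pesticide library at 10 μM final. Recombinant partially purified enzyme (human 1.6, rat 0.5 μg/mL final) in 100 mM Tris/HCl pH 8.5 with 0.1 mg/mL BSA, preincubated with compounds 5 min at 30°C. Substrate added to 25 μM, then 30 min at room temperature in the dark before fluorescence reading (ex 330/em 465 nm). Buffer-only background and full-activity control wells; duplicate averages.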

Data set [7] deals with mEH. The data set is described as follows: Retest of screening hits in inhibition potency assay with 11. The note with it: 10 μM. Format: biochemical. A digest of the protocol: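 Hits from the library screen retested at 10 μM in the kinetic fluorescent format: 5 min preincubation with partially purified enzyme in Tris/HCl pH 8.5 with BSA at 30°C. Then 25 μM substrate, with 6-methoxy-2-naphthaldehyde monitored for 10 min.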

Data set [8] addresses T1, human mEH. Description: High throughput screening end-point assay with 11, human mEH. The note with it: [I] 10 μM, [11] 25 μM, 30 min end-point, room temperature. It counts as biochemical. In a few lines:
as §3

A short description of a further data set: Background. Format: physicochemical. To be noted: [S] 50 μM, Tris/HCl 100 mM pH 9.0, 0.1 mg/mL BSA, 37°C, 4-nitrophenol absorbance. A digest of the protocol:
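Enzyme-free control wells held Tris/HCl (100 mM, pH 9.0, 0.1 mg/mL BSA), preincubated 5 min at 37°C. Substrate was added from a 5 mM DMSO stock working solution to 50 μM final, and product was read kinetically for 5 min. Read-out was 4-nitrophenol absorbance at […] fluorescence (ex 355/em 450 or ex 330/em 465 nm). Signals were converted to molar amounts via 0.005–0.5 μM standard curves; 8 replicates.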

Data set [9] has as its target T2, rat mEH. The data set is described as follows: Specific activity of rat mEH for absorbent/fluorescent substrates. It counts as biochemical. The note with it: [S] 50 μM, pH 9.0, 37°C, 4-nitrophenyl substrates. A digest of the protocol:
(§4)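 Partially purified recombinant enzyme (0.5–80 μg/mL final) in 100 mM Tris/HCl pH 9.0 with 0.1 mg/mL BSA, preincubated 5 min at 37°C. Substrate added at 50 μM final from 5 mM DMSO stock; buffer-only wells gave background. Read kinetically for 5 min: 4-nitrophenol at 450 nm, or fluorescence (coumarin ex 355/em 450; naphthaldehyde ex 330/em 465). Signals converted via standard curves (0.005–0.5 μM); 8 replicates.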

For data set [10], the target named is T1, human mEH. The data set is described as follows: Specific activity of human mEH for absorbent/fluorescent substrates. It counts as biochemical. The note with it: [S] 50 μM, pH 9.0, 37°C, 4-nitrophenyl substrates. In a few lines: as §4
Substrate in data set [11]: COc1ccc2cc(C(C#N)OC(=O)OCC3CO3)ccc2c1
The data set is described as follows: Kinetic constants determination, human mEH. The note with it: other: Tris/HCl pH 9.0 100 mM, 0.1 mg/mL BSA, 37°C. Format: biochemical.

Substrate in data set [12]: COc1ccc2cc(C(C#N)OC(=O)OCC3CO3)ccc2c1
The data set is described as follows: Kinetic constants determination, rat mEH. It counts as biochemical. To be noted: other: Tris/HCl pH 9.0 100 mM, 0.1 mg/mL BSA, 37°C.

Where [13] appears, read: IC50, Rat mEH, 11 as substrate, [11] 25 μM, enzyme 0.5 μg/mL, pH 8.5, 30°C.

As to `CCCCCCC(O)CCCCCCCCCCC(N)=O` (stereo not drawn) [C, 12-hydroxy-octadecanamide], the IC50 at human mEH [1] is greater than 200000 nM; against rat mEH [2], 1100 ± 100 nM; against rat mEH [3] (setting [13]) it was 123000 ± 13000 nM; against human mEH [4] it was 2600 ± 300 nM.
Take `Oc1cc(Cl)ccc1Oc1ccc(Cl)cc1Cl` [triclosan]: the “mEH inhibition with cSO as substrate” value in the data set on mEH [5] is “no inhibition was observed”. For the same molecule, the “inhibition of rat mEH in library screen” value against rat mEH [6] is listed as “significant inhibition”. For the same molecule, in the data set with mEH [7], the “mEH inhibition on retest with 11 in the inhibition potency assay” value (“mEH inhibition on retest” for short) was “confirmed mEH inhibition”. Also, the “inhibition of human mEH in library screen” value (“inhibition of human mEH” for short) on human mEH [8] is reported as “significant inhibition”.
Regarding `CCCCCCCC/C=C/CCCCCCCC(N)=O` [B, elaidamide], the IC50 at human mEH [1] (read-out: IC50, Human mEH, 11 as substrate, [11] 25 μM, enzyme 1.6 μg/mL, pH 8.5, 30°C) was found to be 140000 ± 13000 nM; on rat mEH [2] (read-out: IC50, Rat mEH, cSO as substrate, [cSO] 50 μM, enzyme 1.0 μg/mL), 500 ± 100 nM; on rat mEH [3] (read-out: IC50, Rat mEH, 11 as substrate, [11] 25 μM, enzyme 0.5 μg/mL, pH 8.5, 30°C) it was 63000 ± 5000 nM; on human mEH [4] (read-out: IC50, Human mEH, cSO as substrate, [cSO] 50 μM, enzyme 3.2 μg/mL) it was 1000 ± 100 nM.
For `Brc1ccc(Oc2ccc(Br)cc2Br)c(Br)c1` [BDE47], the “mEH inhibition with cSO as substrate” value in the data set on mEH [5] was “no inhibition was observed”. In addition, the “inhibition of rat mEH in library screen” value on rat mEH [6] is given as “significant inhibition”. Moreover, the “mEH inhibition on retest” value with mEH [7] was “confirmed mEH inhibition”. Also, the “inhibition of human mEH” value against human mEH [8] is recorded as “significant inhibition”.
Molecule `O=C(OCC1CO1)Oc1ccc([N+](=O)[O-])cc1` (stereo not drawn) [compound 6, 4-Nitrophenyl (oxiran-2-yl)methyl carbonate] yielded a background hydrolysis in “Background” of 0.31 ± 0.02 nmol/min. At rat mEH [9], the “Rat mEH S/B (signal to background ratio)” value worked out at 5, the “Rat mEH S/N (signal to noise ratio)” value turned out to be 32, the “Rat mEH Spec. act.” value worked out at 29 ± 2 nmol/min/mg and the “Rat mEH Z' (screening window coefficient)” value is listed as 0.67. Further, at human mEH [10], the “Human mEH S/B (signal to background ratio)” value is recorded as 3, the “Human mEH S/N (signal to noise ratio)” value is 53, the “Human mEH Spec. act.” value is 51 ± 2 nmol/min/mg and the “Human mEH Z' (screening window coefficient)” value is reported as 0.82.
Turning to `CCCCCCCCCSC(C)C(N)=O` (stereo not drawn) [A, 2-nonylsulfanyl-propionamide], the IC50 against rat mEH [2] was determined as 400 ± 100 nM; on rat mEH [3] (setting [13]) it was 4200 ± 700 nM; against rat mEH [3] (IC50, rat mEH, 11 as substrate near its KM, [11] = 2.5 μM) it was 500 nM; at human mEH [4] it was 500 ± 100 nM.
Take `CC(C)[C@H](C(=O)O[C@H](C#N)c1cccc(Oc2ccccc2)c1)c1ccc(Cl)cc1` [Asana]: the “mEH inhibition with cSO as substrate” value in the data set with mEH [5] is “no inhibition was observed”. On rat mEH [6], the “inhibition of rat mEH in library screen” value is on record as “significant inhibition”. Also, in the data set on mEH [7], the “mEH inhibition on retest” value was “confirmed mEH inhibition”. Further, the “inhibition of human mEH” value against human mEH [8] is “significant inhibition”.

B1: human mEH (Homo sapiens) (protein)
chain: T1 sequence (P07099 1-455)
On to B1, for which, in [11], the Km was 3.8 ± 0.6 µM, the Vmax is 0.042 µmol/min/mg and the Vmax/Km is 11000 µL/min/mg.

B2: rat mEH (Rattus norvegicus) (protein)
chain: T2 sequence (P07687 1-455)
Take B2: in data set [12], the Km worked out at 2.3 ± 0.4 µM, the Vmax amounted to 0.089 µmol/min/mg and the Vmax/Km was determined as 40000 µL/min/mg.
